# From PubChem
# In the library only some 2% were active in any assay of this set; here they are far more common.
# DNA FID counter-1 = fluorescent intercalator displacement, NS3 helicase counter-screen. inhibition, % at 7.9 µM. 0.17% of 290,000 active. AID 1845. DNA fluorescent intercalator displacement, fluorescence; in the data active = inhibition above about 37%;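 note: 0% = vehicle and 100% = reference compound; higher means more ethidium bromide displaced from hairpin DNA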
# HCV core dimer = HCV core protein dimerization inhibition; TR-FRET GST/Flag-core106 dimerization, 1536-well; 0.33% of 300,000 active; inhibition, % at 5 µM; AID 1899;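 active = inhibition above the mean of all tested compounds plus 3 SD, set per screening campaign, cut at about 45% in these data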
#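 Test system: GST/Flag-tagged HCV core106 proteins; Medium: KF-containing HEPES buffer, pH 7.45, DTT, CHAPS, BSA; Times: compound-protein-antibody incubation 4 h at 22.5 °C; Detection: TR-FRET 671 and 617 nm emission; Benchmarks: wells lacking GST-core106 and wells with excess unlabelled core106.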
# HCV NS3 hel inh = blocks Hepatitis C virus NS3 helicase unwinding; NS3 helicase DNA unwinding, Cy5 molecular beacon fluorescence; inhibition, % at 10.9 µM; 0.56% of 290,000 active;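 active = inhibition above the mean of all tested compounds plus 3 SD, set per campaign, cut at about 35% in these data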;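 note: 0% = DMSO wells and 100% = thioflavine S control wells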
#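 System: Hepatitis C virus NS3 helicase domain fragment enzyme | Reagent: Annealed dual-labelled DNA beacon duplex, ATP-started | Compound dosing: 10.9 µM single point, 0.8% DMSO | Incubation: 1 h reaction at 25 °C, ATP-initiated | Technique: Cy5 fluorescence | Evaluation: Percent inhibition from t60/t0 fluorescence ratio | Benchmarks: Low DMSO, high thioflavine S at 110 µM | Replication: Singlicate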
# eIF4H FP inh = inhibitors of RNA binding by human eIF4H | Q15056 | eIF4H fluorescence polarization binding assay | inhibition, % at 35 µM | 0.94% of 290,000 active | AID 2012;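 note: calls also rest on retests at 20 µM and on dose response follow-up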
# PABP FP inh = blocks human PABP binding to poly(A) RNA | fluorescence polarization | inhibition, % at 35 µM | 1% of 290,000 active | AID 2014;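 note: calls also rest on retests at 20 µM and on dose response follow-up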
# MLLE-PAM2 inh = blocks PAM2 peptide binding to the PABP1 MLLE domain; P11940; GST-MLLE / FITC-PAM2 fluorescence polarization; inhibition, % at 20 µM; 0.36% of 360,000 active; AID 588489; in the data active = inhibition above about 35%, passing the limit was not always enough;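 note: plate controls were DMSO wells with GST-MLLE for no effect and wells lacking GST-MLLE protein for full effect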
# NS3 hel confirm = confirmation of Hepatitis C virus NS3 helicase inhibitors. NS3 helicase DNA unwinding, Cy5 molecular beacon fluorescence. shares compounds with HCV NS3 hel inh. 31% of 1,600 active. inhibition, % at 10.9 µM. AID 1943;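 active = inhibition above the mean of all tested compounds plus 3 SD, cutoff set per campaign, cut at about 36% in these data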
# DNA FID counter-2 = counter-screen for HCV NS3 helicase inhibitors: DNA intercalator displacement; inhibition, % at 7.9 µM; AID 1945; DNA fluorescent intercalator displacement, fluorescence; 4% of 1,600 active; shares compounds with HCV NS3 hel inh; in the data active = inhibition above about 37%;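 note: 0% = vehicle and 100% = reference compound; higher means more displacement of ethidium bromide from the DNA hairpin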
# FID counter DR = displaces fluorescent intercalator from DNA, HCV helicase counter-screen | shares compounds with HCV NS3 hel inh | fluorescent intercalator displacement from DNA, fluorescence | IC50, µM | 120 tested, under 10 active | AID 2172
# The depositor's hits bear a star; u = inconclusive; x = not tested or not shown; + = active, no number. Unless noted, the rule behind the calls is not given here.
SMILES,DNA FID counter-1,HCV core dimer,HCV NS3 hel inh,eIF4H FP inh,PABP FP inh,MLLE-PAM2 inh,NS3 hel confirm,DNA FID counter-2,others
CC(=O)Nc1cccc(-c2ccnc3c2CC(C)(C(=O)NCc2cccs2)O3)c1 (stereo unspecified),x,x,x,x,x,2,x,x,
N#Cc1c(N(CCO)CCO)nc(N)c2c(N)nc3c(c12)CC(=O)N3CC1CCCO1 (stereo unspecified),-1,-1,-12,24,27,15,x,x,
Clc1ccc2c(c1)Nc1ccccc1CC2,x,-11,x,x,x,0,x,x,
C/C=C/c1cccc(-c2nc(C(=O)NC3CCC3)cc3c2[C@@H](CCO)N(S(=O)C(C)(C)C)C3)c1 (stereo partly specified),x,x,x,x,x,-37,x,x,
CC(C)(C)C1CCc2[nH]nc(C(=O)O)c2C1 (stereo unspecified),-15,12,37*,0,6,-2,-14,-1,
COc1ccc2[nH]c3c(C)c4ccncc4c(C)c3c2c1,77*,-30,42*,29,42,-13,112*,90*,
COc1cc(S(=O)(=O)N2CCOCC2)cc(C(=O)OCC(=O)NCc2ccco2)c1OC,x,x,x,x,x,2,x,x,
COC(=O)C1=NN(C(=O)c2ccc(Cl)cc2)C(O)(c2ccccc2)C1 (stereo unspecified),-32,-1,44*,25,4,-4,-6,-10,
CCOC(=O)c1ccc(N2C(=O)c3n[nH]c(C)c3C2c2cccnc2)cc1 (stereo unspecified),-8,-1,9,0,1,10,x,x,
C[C@H]1CN([C@@H](C)CO)C(=O)c2cc(Br)cnc2O[C@H]1CN(C)Cc1ccccc1C(=O)O,x,x,x,x,x,11,x,x,
OCC1OC(n2cnc3c(NCc4ccccc4O)ncnc32)C(O)C1O (stereo unspecified),x,x,x,x,x,3,x,x,
COC(=O)C1=C(C)NC(=O)/C1=C\c1cc(C)n(-c2ccccc2)c1C,-17,-3,14,63,-6,-6,x,x,
CCCc1nc2ccc(Cl)cn2c1Cc1ccsc1,x,x,x,x,x,44*,x,x,
COCCN(Cc1nc(-c2ccc(-c3ccccc3)cc2)oc1C)C(C)C,9,5,-25,2,2,-2,x,x,
Cc1cc2nc3ccc(=[N+](C)C)cc-3sc2cc1N,104*,x,58*,u,u,18,78*,107*,
Cc1ccc(S(=O)(=O)CCC(=O)Nc2cccc(C)c2)cc1,-4,-4,0,-5,-4,-14,x,x,
O=C1/C(=C\c2ccco2)CCC/C1=C\c1ccco1,-21,32,48*,86,3,-43,27,28,
C[C@H](O)[C@@H]1C(=O)N2CCc3c([nH]c4ccccc34)[C@@H]2C[C@@H]1N(C)C(=O)c1ccco1,x,x,x,x,x,7,x,x,
Cc1cccc(CNCc2ccccc2)c1,-3,-5,38*,-4,0,1,-10,9,
COc1cccc2c1NC(C(=O)O)C1CC=CC21 (stereo unspecified),-19,45,58*,96*,+,22,93*,-2,
O=C(O)c1ccc(S(=O)(=O)N(CCc2ccccc2)Cc2ccc(Cl)cc2)cc1,6,7,45*,2,-1,-6,32,11,
CC(/C=N/n1c(-c2ccco2)n[nH]c1=S)=C\c1ccco1,-16,1,51*,106,-4,-14,-2,9,
O=C(Nc1ccccc1)c1ccc(OC(=O)c2ccccc2)cc1,-2,23,-3,1,-9,-14,x,x,
O=C(N/N=C/c1ccc([N+](=O)[O-])o1)c1cc(-c2cccc(Br)c2)nc2ccccc12,-18,71*,41*,56*,8,-19,38*,18,
